Reference: ChEMBL document CHEMBL4411273, “Polycyclic maleimide-based derivatives as first dual modulators of neuronal calcium channels and GSK-3β for Alzheimer's disease treatment” (Eur J Med Chem, 2019)

Columns and labels:
Right cardiac atrium [1] = assay: Negative inotropic activity in guinea pig spontaneously beating right atrium assessed as decrease in developed tension at 5 x 10^-5 M; assay type: ADME, tissue-based, Cavia porcellus; design: scale not given: the % may be the effect or the level left; settings: 50 µM
How it was run: (§1)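 Isolated spontaneously beating guinea-pig right atrium. Cumulative compound addition from 0.1 to 100 µM. Percent decrease in atrial rate, and in developed tension (n = 7–8), versus control. EC50 from log concentration–response curves by Probit analysis; not calculated when maximum effect was <50%.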

Left cardiac atrium [2] = assay: Negative inotropic activity in guinea pig left atrium assessed as decrease in developed tension at 10^-5 M relative to control; design: scale not given: the % may be the effect or the level left; settings: 10 µM
Right cardiac atrium [3] = assay: Negative chronotropic activity in guinea pig spontaneously beating right atrium assessed as decrease in atrial rate at 5 x 10^-5 M; assay type: ADME, tissue-based, Cavia porcellus; design: scale not given: the % may be the effect or the level left; settings: 50 µM; how it was run: as §1
Left cardiac atrium [4] = assay: Negative inotropic activity in guinea pig left atrium assessed as decrease in developed tension; assay type: ADME, tissue-based; settings: Cavia porcellus
Aorta [5] = assay: Inhibition of calcium-induced contraction in K+-depolarized guinea pig aortic strips at 5 x 10^-5 M relative to control; assay type: tissue-based; settings: Cavia porcellus
How it was run: (§2)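 Isolated guinea-pig aortic strips and ileum longitudinal smooth muscle, depolarized with 80 mM K+. Calcium-induced contraction measured with cumulative compound addition. Percent inhibition relative to control. IC50 from log concentration–response curves by Probit analysis, n = 6–7; not calculated when maximum effect was <50%.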

Ileum [6] = assay: Inhibition of calcium-induced contraction in K+-depolarized guinea pig ileum at 5 x 10^-5 M relative to control; assay type: tissue-based; settings: Cavia porcellus; how it was run: as §2
[7] = system: Voltage-gated calcium channel; assay: Inhibition of K+-induced voltage gated calcium channel opening in human SH-SY5Y cells assessed as decrease in Ca2+ level at 10 uM after 10 mins by Fluo-4 dye-based fluorescence assay relative to control; assay type: cell-based
How it was run: (§3)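 Confluent SH-SY5Y cells (36–72 h after seeding) loaded with Fluo-4, washed with Krebs-HEPES, then incubated 10 min with compound or DMSO. Depolarized by injecting KCl to 70 mM and fluorescence followed for 2 min. Fmax taken after 5% Triton X lysis, Fmin after MnCl2. Ca2+ rise expressed against K+-induced rise without compound; blind testing, at least three independent experiments in triplicate, mean ± SEM. IC50 obtained by sigmoidal regression.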

Right cardiac atrium [8] = assay: Negative inotropic activity in guinea pig spontaneously beating spontaneously beating right atrium assessed as decrease in developed tension; assay type: ADME, tissue-based; settings: Cavia porcellus; how it was run: as §1
Left cardiac atrium [9] = assay: Negative inotropic activity in guinea pig left atrium assessed as decrease in developed tension at 5 x 10^-5 M relative to control; assay type: ADME, tissue-based, Cavia porcellus; design: scale not given: the % may be the effect or the level left; settings: 50 µM
How it was run: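 Isolated guinea-pig left atrium driven at 1 Hz. Cumulative compound concentrations from 0.1 to 100 µM. Percent decrease in developed tension versus control, n = 5–6. EC50 from log concentration–response curves by Probit analysis, n = 6–7; not calculated when maximum effect was <50%.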

Right cardiac atrium [10] = assay: Negative chronotropic activity in guinea pig spontaneously beating right atrium assessed as decrease in atrial rate at 10^-6 M; assay type: ADME, tissue-based, Cavia porcellus; design: scale not given: the % may be the effect or the level left; settings: 1 µM; how it was run: as §1
Ileum [11] = assay: Inhibition of calcium-induced contraction in K+-depolarized guinea pig ileum; assay type: tissue-based; settings: Cavia porcellus
Ileum [12] = assay: Inhibition of calcium-induced contraction in K+-depolarized guinea pig ileum at 10^-5 M relative to control; assay type: tissue-based; settings: Cavia porcellus; how it was run: as §2
[13] = biological target: Voltage-gated calcium channel; assay: Inhibition of K+-induced voltage gated calcium channel opening in human SH-SY5Y cells assessed as decrease in Ca2+ level after 10 mins by Fluo-4 dye-based fluorescence assay; assay type: cell-based; how it was run: as §3
Ileum [14] = assay: Inhibition of calcium-induced contraction in K+-depolarized guinea pig ileum at 10^-6 M relative to control; assay type: tissue-based; settings: Cavia porcellus; how it was run: as §2
[15] = Cytotoxicity against human SH-SY5Y cells assessed as cell viability at 10 uM after 48 hrs by MTT assay relative to control; assay type: cell-based; settings: read-out: Activity
How it was run: (§4)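 SH-SY5Y cells seeded at 70 000 cells/well, exposed before confluence to compounds in MEM/F12 with 10% FBS for 24 h, then fresh medium with 1% FBS plus compounds for a further 24 h. MTT 1.2 mM for 2 h in dark; formazan dissolved in DMSO, absorbance at 540 nm. Viability expressed as percent of vehicle (DMSO)-treated cells; three independent experiments, mean ± SEM.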

[16] = biological target: Glycogen synthase kinase-3 beta (Homo sapiens) (UniProt P49841); assay: Inhibition of GSK3beta (unknown origin) assessed as residual activity at 50 uM pre-incubated for 30 mins followed by ULight-GS (Ser641/pSer657) peptide substrate addition and measured after 1 hr by TR-FRET assay relative to control
Glycogen synthase kinase-3 beta (Homo sapiens), sequence (P49841 whole entry, looked up): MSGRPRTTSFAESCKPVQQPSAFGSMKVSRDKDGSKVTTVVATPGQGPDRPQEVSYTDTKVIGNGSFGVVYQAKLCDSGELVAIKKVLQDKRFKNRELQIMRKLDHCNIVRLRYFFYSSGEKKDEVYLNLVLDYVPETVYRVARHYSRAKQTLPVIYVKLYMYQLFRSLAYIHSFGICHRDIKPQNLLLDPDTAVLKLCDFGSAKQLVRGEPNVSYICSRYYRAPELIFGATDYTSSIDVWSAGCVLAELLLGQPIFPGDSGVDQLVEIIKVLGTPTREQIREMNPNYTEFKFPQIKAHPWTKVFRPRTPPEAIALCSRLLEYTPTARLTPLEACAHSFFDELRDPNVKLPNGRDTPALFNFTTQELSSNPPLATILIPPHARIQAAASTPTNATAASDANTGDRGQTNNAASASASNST
How it was run: (§5)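 TR-FRET (LANCE Ultra) kinase assay at 22 °C in 50 mM HEPES pH 7.5, 1 mM EGTA, 10 mM MgCl2, 2 mM DTT, 0.01% Tween-20, 3% DMSO. GSK-3β (0.5 nM final) preincubated 30 min with compound; ATP 10 µM and ULight-GS peptide 50 nM (final) added for 1 h. Stopped with 24 mM EDTA plus 2 nM Eu-anti-phospho-GS antibody, 1 h. Read at ex 320 nm, em 615/665 nm. Residual activity relative to DMSO; three separate experiments, mean ± SD.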

[17] = Cytotoxicity against human SH-SY5Y cells assessed as cell viability at 30 uM after 48 hrs by MTT assay relative to control; assay type: cell-based; settings: read-out: Activity; how it was run: as §4
Right cardiac atrium [18] = assay: Negative chronotropic activity in guinea pig spontaneously beating right atrium assessed as decrease in atrial rate at 10^-5 M; assay type: ADME, tissue-based, Cavia porcellus; design: scale not given: the % may be the effect or the level left; settings: 10 µM; how it was run: as §1
[19] = system: Left cardiac atrium (Cavia porcellus); assay: Negative inotropic activity in guinea pig left atrium driven at 1 Hz assessed as decrease in developed tension at 10^-5 M; design: scale not given: the % may be the effect or the level left; settings: 10 µM
[20] = biological target: Glycogen synthase kinase-3 beta (Homo sapiens) (UniProt P49841); assay: Inhibition of GSK3beta (unknown origin) assessed as residual activity at 3.12 uM pre-incubated for 30 mins followed by ULight-GS (Ser641/pSer657) peptide substrate addition and measured after 1 hr by TR-FRET assay relative to control; how it was run: as §5
Right cardiac atrium [21] = assay: Negative chronotropic activity in guinea pig spontaneously beating right atrium assessed as decrease in atrial rate at 10^-7 M; assay type: ADME, tissue-based, Cavia porcellus; design: scale not given: the % may be the effect or the level left; settings: 0.1 µM
Aorta [22] = assay: Inhibition of calcium-induced contraction in K+-depolarized guinea pig aortic strips at 10^-6 M relative to control; settings: Cavia porcellus, read-out: INH
Ileum [23] = assay: Inhibition of calcium-induced contraction in K+-depolarized guinea pig ileum at […] relative to control; settings: Cavia porcellus, read-out: INH

| SMILES | Activity (Right cardiac atrium [1]) [%] | Activity (Left cardiac atrium [2]) [%] | EC50 (Left cardiac atrium [4]) [µM] | inhibition at 50 µM (Aorta [5]) [%] | inhibition at 50 µM (Ileum [6]) [%] | inhibition (INH) [7] [%] | EC50 (Right cardiac atrium [8]) [µM] | Activity (Left cardiac atrium [9]) [%] | EC50 (Ileum [11]) [µM] | IC50 [13] [µM] | viability at 48 h, 10 µM [15] [%] | viability at 48 h, 30 µM [17] [%] | Activity (Right cardiac atrium [18]) [%] | Activity [19] [%] | further results |
| --- | --- | --- | --- | --- | --- | --- | --- | --- | --- | --- | --- | --- | --- | --- | --- |
| CC(=O)Nc1cccc2c1C1c3ccccc3C2C2C(=O)NC(=O)C12 (stereo unspecified) | 34 | 65 | 0.32 | 6 | 12 | 0 |  |  |  |  |  |  |  |  | Activity (Right cardiac atrium [3]): 8% |
| Nc1ccc2c(c1)C1c3ccccc3C2C2C(=O)NC(=O)C12 (stereo unspecified) | 79 |  | 1.49 |  |  | 6 | 2.2 | 74 | 1.27 |  |  |  |  |  | Activity (Right cardiac atrium [10]): 15%; inhibition at 10 µM (Ileum [12]): 90% |
| COCCOC(=O)C1=C(C)NC(C)=C(C(=O)OC(C)C)C1c1cccc([N+](=O)[O-])c1 (stereo unspecified) [NIMODIPINE] |  |  |  |  |  | 25 |  |  |  | 14 |  |  |  |  |  |
| CC(=O)Nc1ccc2c(c1)C1c3ccccc3C2C2C(=O)NC(=O)C12 (stereo unspecified) | 93 |  | 3.65 | 10 |  | 8 | 2.18 | 79 | 2.51 |  |  |  |  |  | Activity (Right cardiac atrium [3]): 37%; inhibition at 10 µM (Ileum [12]): 67% |
| O=C1NC(=O)C2C1C1(Cl)c3ccccc3C2(Cl)c2ccccc21 (stereo unspecified) | 97 |  | 0.22 | 7 |  | 38 | 0.47 | 97 | 0.49 | 15 | 95 | 92 |  |  | inhibition at 1 µM (Ileum [14]): 68%; Activity [16]: 48% |
| O=C1NC(=O)C2C3c4ccccc4C(c4ccc(Cl)cc43)C12 (stereo unspecified) |  | 80 | 0.43 | 21 |  | 39 | 2.48 |  | 3.33 | 15 | 91 | 97 | 47 | 87 | inhibition at 1 µM (Ileum [14]): 90% |
| Nc1cccc2c1C1c3ccccc3C2C2C(=O)NC(=O)C12 (stereo unspecified) | 92 |  | 1.91 | 8 | 97 | 11 | 1.87 | 82 | 14.7 |  |  |  | 42 |  |  |
| O=C1NC(=O)C2C3c4ccccc4C(c4cccc(Cl)c43)C12 (stereo unspecified) |  | 93 | 0.87 | 9 |  | 37 | 1.08 |  | 1.18 | 11 | 92 | 93 | 37 | 94 | inhibition at 10 µM (Ileum [12]): 90% |
| O=C1NC(=O)C2C1C1c3ccccc3C2(/C=N/Cc2ccccc2)c2ccccc21 (stereo unspecified) | 85 |  | 0.85 |  | 85 | 4 | 2.87 | 75 | 12.1 |  |  |  |  |  | Activity (Right cardiac atrium [3]): 26%; Activity [16]: 51% |
| CCCCCCCNC(=O)C12c3ccccc3C(c3ccccc31)C1C(=O)NC(=O)C12 (stereo unspecified) |  | 76 | 1.91 | 6 | 94 | 56 | 0.51 |  | 3.67 | 9 | 85 | 87 | 45 | 85 | Activity [20]: 55%; Activity [16]: 10% |
| COC(=O)C1=C(C)NC(C)=C(C(=O)OC)C1c1ccccc1[N+](=O)[O-] [NIFEDIPINE] |  |  |  |  |  |  |  |  | 0.0015 |  |  |  |  |  | Activity (Left cardiac atrium [2]; Left cardiac atrium): 97%; Activity (Right cardiac atrium [21]): 85%; inhibition at 1 µM (Aorta [22]): 82%; inhibition at 0.005 µM (Ileum [23]): 70% |
| CC(=O)c1ccc2c(c1)C1c3ccccc3C2C2C(=O)NC(=O)C12 (stereo unspecified) |  |  |  | 18 | 85 | 20 |  | 11 | 0.77 |  |  |  | 33 | 4 |  |
